# Compound activity from PubChem BioAssay.
# Hits are enriched below; roughly 2.2% of the tested compounds scored in any of these assays.
# HTRA1 inhibitor = blocks human HTRA1 serine peptidase. Q92743. recombinant HTRA1, FP-rhodamine activity-based probe, fluorescence polarization. inhibition, % at 5.96 µM. hit rate 0.5% among 340,000. AID 504803; in the data active = inhibition above about 36%;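 note: 0% = enzyme with DMSO and 100% = wells lacking enzyme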
# LEDGF integ inh = blocks HIV-1 LEDGF/p75-dependent DNA integration; inhibition, % at 3.7 µM; TR-FRET IN-LEDGF/p75 DNA integration, Eu/Cy5; hit rate 0.64% among 370,000;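 active = inhibition above the screen-wide mean plus 3 SD, cut at about 13% in these data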;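 note: signal is the Cy5 over europium emission ratio at 671 and 618 nm; 0% = plate median of compound wells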
# TCR-CD3 inh = inhibitors of human TCR-CD3 interaction; AID 651800; hit rate 0.37% among 360,000; TAMRA-labeled TCR probe fluorescence, biochemical; inhibition, % at 9.4 µM; in the data active = inhibition above about 19%;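 note: recombinant mutant TCR 2C K166C tagged with TAMRA read by polarization; 0% = receptor in buffer alone and 100% = receptor with positive control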
# SIAE primary = blocks human sialic acid acetylesterase; inhibition, % at 9.66 µM; SIAE FP-Rh probe binding, fluorescence polarization; Q9HAT2; hit rate 0.69% among 370,000;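 active = inhibition above a cutoff: mean of compounds within the control limits plus 3 SD of those, cut at about 17% in these data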;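 note: 0% = plate median of compound wells and 100% = probe without SIAE protein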
# Target sequence (Q9HAT2 whole entry, looked up): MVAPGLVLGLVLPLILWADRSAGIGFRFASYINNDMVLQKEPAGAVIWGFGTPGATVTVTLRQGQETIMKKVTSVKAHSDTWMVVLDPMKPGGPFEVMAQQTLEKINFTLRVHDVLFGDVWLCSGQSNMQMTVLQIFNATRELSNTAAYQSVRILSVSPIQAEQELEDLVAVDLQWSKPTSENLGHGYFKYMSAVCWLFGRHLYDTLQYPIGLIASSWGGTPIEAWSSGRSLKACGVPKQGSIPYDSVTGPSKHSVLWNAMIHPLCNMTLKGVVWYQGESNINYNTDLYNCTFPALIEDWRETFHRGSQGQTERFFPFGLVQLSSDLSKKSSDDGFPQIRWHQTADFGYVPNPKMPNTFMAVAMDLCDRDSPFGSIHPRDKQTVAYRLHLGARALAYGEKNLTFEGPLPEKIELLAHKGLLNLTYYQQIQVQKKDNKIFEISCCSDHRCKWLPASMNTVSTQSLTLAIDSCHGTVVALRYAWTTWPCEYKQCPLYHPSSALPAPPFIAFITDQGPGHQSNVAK
# mABHD4 FP = ABHD4 (mouse) inhibition, primary FP screen; Q8VD66; purified mABHD4, FP-Rh probe fluorescence polarization; inhibition, % at 8.92 µM; hit rate 0.54% among 370,000;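 active = inhibition exceeding the mean over every tested compound plus 3 SD, cut at about 30% in these data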;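 note: 0% = plate median of compound wells and 100% = S159A mutant with DMSO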
#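 Doses – 8.92 µM, single dose · Material – wild-type mouse ABHD4 protein · Replication – single well per compound (singlicate) · Measure – percent inhibition of probe binding, normalized to plate controls · Schedule – 45 min compound pre-incubation plus 60 min probe step, 25 °C · Detection – fluorescence polarization with parallel and perpendicular emission, 525/598 nm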
# TDP2 absorb = TDP2 (human) inhibition, absorbance primary screen. recombinant TDP2, T5PNP hydrolysis, p-nitrophenol absorbance 415 nm. hit rate 0.34% among 370,000. inhibition, % at 12.8 µM;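 active = inhibition above the mean of all tested compounds plus 3 SD, set per campaign, cut at about 25% in these data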;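 note: 0% = DMSO with enzyme and 100% = buffer with substrate but no TDP2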
#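 System – recombinant human TDP2 · Quantity – TDP2 enzyme at 120 nM final · Doses – single concentration, 12.8 µM nominal, with 1% DMSO · Incubation – 2 h at 37 °C · Measured by – epi absorbance of p-nitrophenol freed from T5PNP by hydrolysis · Read-out – % inhibition relative to enzyme-containing and enzyme-free wells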
# mABHD4 conf = ABHD4 (mouse) inhibition, FP confirmation. shares compounds with mABHD4 FP. purified mABHD4, FP-Rh probe fluorescence polarization. inhibition, % at 8.92 µM. hit rate 55% among 1,800. AID 720658;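 active = mean inhibition across replicates above the hit cutoff set in the primary screen, cut at about 30% in these data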;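 note: 0% = wild-type ABHD4 with DMSO and 100% = catalytically dead S159A mutant with DMSO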
# The depositor's hits bear a star; x = not tested or not shown; ! = a repeat was not active.
SMILES,HTRA1 inhibitor,LEDGF integ inh,TCR-CD3 inh,SIAE primary,mABHD4 FP,TDP2 absorb,mABHD4 conf
Cn1c(=O)c2[nH]c(Nc3ccccc3)nc2n(C)c1=O,6.3,-0.2,2.7,2.0,0.9,-4.7,x
CCN(c1ccccc1)S(=O)(=O)c1cc(C(=O)OC2CCOC2=O)ccc1C (configuration not stated),3.4,-1.4,-1.1,4.8,30.7*,-6.1,23.3
COC(=O)C1=C(C)N(C)C(=NCC2CC2)NC1CCc1ccccc1 (configuration not stated),x,2.9,6.9,-1.7,2.8,-6.6,x
COc1ccc(/C=N/NC(=O)c2nn(-c3ccc(Cl)cc3)c(=O)c3c(N)scc23)cc1,22.5,11.0,-1.4,11.3,29.7*,11.6,17.0
COc1cccc(C(=O)CC(=O)C(=O)Nc2cc(OC)ccc2OC)c1,2.5,-1.4,-6.5,2.1,31.9*,-12.2,7.8
CCOc1cc(C(=O)NCC(C)(C)CNC(=O)c2cc(OCC)c(OCC)c(OCC)c2)cc(OCC)c1OCC,x,0.4,-3.8,-5.4,36.2*,-25.2,33.6*
CCC[C@@H](CN1CCC[C@H]1CN1C(N)=NC[C@H]1CC(C)C)N1C[C@@H](Cc2ccccc2)N(CCc2ccc(Cl)c(Cl)c2)C1=N,17.4,-1.3,-2.1,10.4,30.3*,-10.3,35.5*
COc1c(F)c(F)c(C(=O)Nc2ccc(N3CCN(C(C)=O)CC3)c(Cl)c2)c(F)c1F,-2.9,-2.0,-1.7,-5.2,30.6*,7.0,19.9
O=S1(=O)C=C(Sc2ccc(Cl)cc2)c2ccccc2C1Cc1ccc(F)cc1 (configuration not stated),x,0.7,-3.7,3.2,-11.6,8.2,x
CCCCCCSc1cc(-c2nc3cc(C)ccn3c2NCCCC)ccc1OC,-4.0,-0.5,2.4,12.3,36.8*!,-5.9,56.5*
O=C(N/N=C/c1ccc(O)c(O)c1O)/C(=C/c1ccc([N+](=O)[O-])cc1)NC(=O)c1ccccc1,62.9*,-2.0,18.0,12.4,56.8*,-2.2,67.1*
Cn1c(SCC(=O)N2CCOCC2)nnc1-c1ccncc1,9.3,0.3,-4.3,-6.5,3.8,-5.0,x
C[C@H]1[C@H](c2ccccc2)Oc2cccc(NCCc3ccccc3)c2S(=O)(=O)N1Cc1cccc(F)c1,x,2.1,-2.6,-10.8,1.2,0.8,x
Cc1cc(NCc2ccccn2)n2ncc(-c3ccc(Cl)cc3)c2n1,x,-2.2,-1.1,7.2,48.1*,7.8,63.9*
Cc1ccc(S(=O)(=O)N2[C@@H](c3ccc(C(C)(C)C)cc3)C(C(=O)O)=CC[C@H]2c2ccc3c(c2)OCO3)cc1,-61.5,2.1,-2.4,-1.1,15.8,5.5,x
C=CCOc1ccc(C=NNc2ccc(S(=O)(=O)Nc3ccccc3C(=O)O)cc2[N+](=O)[O-])cc1OC,26.4,3.0,15.9,11.4,50.1*,-4.2,59.1*
Cc1ccc(C(=O)OCC(=O)NC2CCCc3ccccc32)o1 (configuration not stated),-0.6,2.2,-6.3,8.1,-4.3,-6.1,x
CC(=O)N1CCC(=NNc2nc3ccccc3s2)CC1,10.1,-1.4,-5.0,9.3,32.6*,-1.4,14.0
CCCCCCSc1cccc(-c2nc3ccc(C)cn3c2NCc2ccccc2)c1,0.1,-4.2,0.9,5.3,26.2,2.2,x
CC(=O)NCCNc1nc(NC(C)C)nc2cc(-c3ccccc3)sc12,x,-2.3,-0.8,-1.4,1.5,0.0,x
COc1ccc(NC(=O)CCCN2C(=O)/C(=C\c3ccco3)SC2=S)cc1,-4.1,2.4,-9.7,-1.0,2.2,0.2,x
COc1cccc(CO[C@H]2C=C[C@@H](c3ccccc3)O[C@@H]2COC(C)=O)c1,x,-1.6,x,-0.1,0.0,2.7,x
CC(=O)O[C@H]1[C@H](OC(C)=O)C[C@]2(OC(C)=O)C[C@H]1OC2=O,x,3.3,x,-2.0,-2.8,-10.4,x
COCCNC(=S)N(C)[C@H]1C[C@H]2c3[nH]c4c(-c5ccc6c(c5)OCO6)cccc4c3CCN2C(=O)[C@H]1[C@H](C)O,x,-2.5,5.6,-1.8,-7.0,-3.2,x
COC(=O)[C@]12C[C@H](CC(=O)NCC3CCCCC3)C(=O)N(CCc3ccc(OC)c(OC)c3)C1=C[C@H](COCc1ccccc1)O[C@@H]2C,x,5.2,x,11.6,-4.3,-6.9,x
SMILES,HTRA1 inhibitor,LEDGF integ inh,TCR-CD3 inh,SIAE primary,mABHD4 FP,TDP2 absorb,mABHD4 conf
O=C(/C=C/c1cccc(Cl)c1Cl)OCC(=O)N1CCOCC1,-0.7,-0.8,7.0,-0.6,-13.1,0.5,x
O=C1c2ccccc2C(=O)N1S(=O)(=O)c1ccccc1,3.3,-1.8,3.6,-2.2,1.6,9.7,x
COC(=O)[C@H]1C[C@@]2(N3CCCC3)c3ccccc3N[C@H]2N1S(=O)(=O)c1ccc([N+](=O)[O-])cc1,x,-4.8,x,5.3,5.6,6.6,x
COc1ccc(-n2c(C)cc(/C=C3\C(=O)NN(c4ccccc4)C3=O)c2C)cc1,1.4,-0.7,-1.1,3.8,-0.7,-4.7,x
COc1cc(O)c(C(CC(=O)N2CCCC(C)C2)c2ccccc2)c(OC)c1 (configuration not stated),x,3.1,x,-1.7,3.8,-1.6,x
CCc1noc(C)c1C(=O)N(C)CC(=O)Nc1ccc(Br)cc1C,-2.1,2.8,-2.3,1.8,41.0*,1.6,1.8
Cc1oc2ccc(OC(=O)N3CCOCC3)cc2c1C(=O)OC(C)C,-3.0,-1.6,5.4,-0.4,58.9*,5.4,54.4*
CN(C)CCNc1cccc2sc3ccc(O)cc3c(=O)c12,x,-1.4,3.1,4.6,30.9*,5.2,17.7
CC(C)(C)c1ccc(-c2noc(CCC(=O)NC3CC3)n2)cc1,x,-2.9,x,2.3,0.9,3.7,x
CCOC(=O)c1sc(N/N=C/c2ccc(N(C)C)cc2)nc1C,18.2,3.9,-5.6,11.8,31.5*,-18.1,8.8
CNC(=O)c1ccc(-c2sc3nc(N4CCOCC4)c4c(c3c2N)CC(C)(C)OC4)o1,1.7,-3.4,1.0,3.6,6.1,11.0,x
COc1cc(/C=N/NC(=O)c2cc(-c3ccco3)nc3ccccc23)cc(OC)c1O,14.6,2.4,-2.7,5.9,5.7,-5.3,x
O=C(N1CCC(C(O)(c2ccccc2)c2ccccc2)CC1)n1ncc(C(O)(c2ccccc2)c2ccccc2)n1,x,-0.9,x,-6.9,69.9*,8.0,68.5*
O=c1cc(CSc2nnnn2-c2ccccc2)[nH]c2[nH]n(-c3ccccc3)c(=O)c12,22.4,2.3,3.7,9.1,32.2*,-14.0,4.7
CC(C)=C1C(=O)NN(c2ccc(F)c(Cl)c2)C1=O,7.7,1.8,3.6,3.9,31.9*,2.0,8.0
CCc1ccc(OCC(=O)Nc2ccc(N3CCN(C(=O)c4ccccc4)CC3)cc2)cc1,-5.5,3.2,-6.0,4.3,58.3*,-2.6,6.5
CCNC(=S)NNC(=O)c1cnccn1,x,-1.2,x,5.4,45.6*,-3.7,53.6*
